The text below walks through data of ChEMBL document CHEMBL1128200, “(R)-(+)-N-[3-[5-[(4-fluorophenyl)methyl]-2-thienyl]-1-methyl- 2-propynyl]-N-hydroxyurea (ABT-761), a second-generation 5-lipoxygenase inhibitor” (J Med Chem, 1995).

SMILES strings stand for the structures.

The subject of one data set is Rattus norvegicus. The data set can be described thus: Compound was evaluated in vivo for the rat anaphylaxis leukotriene formation at an oral dose of 30 umol/kg. It is filed as functional. The method, boiled down: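 Male Sprague-Dawley rats passively sensitized ip with rabbit anti-BSA antiserum; 3 h later challenged ip with 4 mg BSA in PBS. Drug given by oral gavage 1 h before challenge; killed 15 min post-challenge, peritoneal fluid collected, methanol-extracted, LTE4 measured by EIA. 8 rats/group; percent inhibition versus control group mean.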

The target in data set [1] is T1, Polyunsaturated fatty acid 5-lipoxygenase (Homo sapiens) (UniProt P09917).
T1 sequence (whole entry): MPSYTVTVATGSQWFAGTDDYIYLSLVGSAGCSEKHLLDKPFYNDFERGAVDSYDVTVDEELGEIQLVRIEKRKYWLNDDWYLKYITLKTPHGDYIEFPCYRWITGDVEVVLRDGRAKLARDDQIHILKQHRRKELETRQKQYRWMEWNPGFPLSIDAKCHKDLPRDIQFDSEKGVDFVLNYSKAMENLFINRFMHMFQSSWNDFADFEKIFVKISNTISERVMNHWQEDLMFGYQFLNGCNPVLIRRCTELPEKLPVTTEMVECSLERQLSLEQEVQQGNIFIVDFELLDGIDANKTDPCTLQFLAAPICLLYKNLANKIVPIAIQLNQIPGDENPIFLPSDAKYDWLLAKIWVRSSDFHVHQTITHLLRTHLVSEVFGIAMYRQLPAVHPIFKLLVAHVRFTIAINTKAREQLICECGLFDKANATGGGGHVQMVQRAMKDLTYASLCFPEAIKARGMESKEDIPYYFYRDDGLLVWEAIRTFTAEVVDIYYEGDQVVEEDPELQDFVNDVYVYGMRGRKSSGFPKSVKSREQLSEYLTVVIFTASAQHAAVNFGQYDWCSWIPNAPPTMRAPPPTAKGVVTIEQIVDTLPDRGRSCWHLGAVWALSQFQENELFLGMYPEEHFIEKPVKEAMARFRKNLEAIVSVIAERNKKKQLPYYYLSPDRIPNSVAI
The data set can be described thus: (§1) 5-lipoxygenase Inhibitory activity was measured by enzyme immunoassay using human whole blood stimulated with calcium ionophore (A23187) and LTB4 (leukotriene B4). It is filed as tissue-based. As to conditions: concentration not given here. The procedure, abridged:
(§2)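 Heparinized human blood (20 USP units/mL) preincubated with drug or vehicle 15 min at 37 °C, then stimulated with calcium ionophore A23187; LTB4 in extracts quantified by EIA. IC50 estimated by linear regression; means of at least duplicate, mostly triplicate determinations.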

A further data set has as its system Monkey. As to conditions: Cercopithecidae; Liver.
The target of data set [2] is T2, Polyunsaturated fatty acid 5-lipoxygenase (Homo sapiens, UniProt P09917).
T2 sequence (P09917 whole entry): T1 sequence (whole entry)
The description is as §1. It is filed as tissue-based. The method, boiled down: as §2

A short description of data set [3]: Oral bioavailability was determined in guinea pig. It is filed as ADME, organism-based, Cavia porcellus. As to conditions: in vivo.
Data set [4] is described as follows: Oral bioavailability was determined in dog. The data set is classed as ADME, organism-based, Canis lupus familiaris. As to conditions: in vivo.
Data set [5] can be described thus: Oral bioavailability in rat. As to conditions: in vivo. It is filed as ADME, organism-based.
A short description of data set [6]: Oral bioavailability was determined in cynomolgus monkey. The data set is classed as ADME, organism-based, Macaca fascicularis. As to conditions: in vivo.
Data set [7] can be described thus: Oral bioavailability was determined in mouse. As to conditions: in vivo. It is filed as ADME, organism-based.

In the data set with Rattus norvegicus, `CC(c1ccc(Oc2ccc(F)cc2)o1)N(O)C(N)=O` (configuration not stated) returned an inhibition in vivo at 30 µmol/kg of 0%. In [1], the inhibition worked out at 58%. Also, the GT rate in the data set with Monkey was 0.31.

`C[C@H](C#Cc1ccc(Oc2ccc(F)cc2)o1)N(O)C(N)=O` had an ED50 in the data set with Rattus norvegicus of 1.4 mg/kg. In addition, the GT rate in the data set with Monkey is 0.01. For the same compound, the IC50 in data set [2] was 80 nM.

`CC(C#Cc1ccc(Cc2ccc(F)cc2)s1)N(O)C(N)=O` (configuration not stated) gave an ED50 with Rattus norvegicus of 5.6 mg/kg. Also, the half-maximal inhibitory concentration (IC50) in data set [2] turned out to be 200 nM.

Turning to `CC(/C=C\c1ccc(Oc2ccc(F)cc2)o1)N(O)C(N)=O` (configuration not stated), the GT rate in the data set with Monkey was 2.4.

Compound `CC(c1cc2ccccc2s1)N(O)C(N)=O` (configuration not stated) [ZILEUTON] gave an ED50 with Rattus norvegicus of 4.4 mg/kg. The same compound returned a GT rate with Monkey of 0.12.

`CC(/C=C/c1ccc(Oc2ccc(F)cc2)o1)N(O)C(N)=O` (configuration not stated) came in with a GT rate in the data set on Monkey of 0.07.

The compound `NC(=O)N(O)CC#Cc1ccc(Cc2ccc(F)cc2)s1` yielded an inhibition in vivo at 30 µmol/kg in the data set on Rattus norvegicus of 78%. This compound returned a GT rate in the data set with Monkey of 0.05. The half-maximal inhibitory concentration (IC50) in [2] worked out at 70 nM.

In the data set on Rattus norvegicus, `C[C@@H](C#Cc1ccc(Oc2ccc(F)cc2)o1)N(O)C(N)=O` returned an ED50 of 1.5 mg/kg. Also, the GT rate in the data set on Monkey stood at 0.05. Also, in data set [2], the half-inhibitory concentration (IC50) is 50 nM.

On to `C[C@@H](C#Cc1ccc(Cc2ccc(F)cc2)s1)N(O)C(N)=O`, for which it took a dose of 2.1 mg/kg to reach the 50% effect level in the data set on Rattus norvegicus (ED50). Further, the IC50 in [2] worked out at 200 nM.

`CC(C#Cc1ccc(Oc2ccc(F)cc2)o1)N(O)C(N)=O` (configuration not stated): the ED50 in the data set on Rattus norvegicus was 1.2 mg/kg. In the data set with Monkey, this compound yielded a GT rate of 0.02. In data set [2], the IC50 worked out at 80 nM.

As to `NC(=O)N(O)CC#Cc1ccc(Oc2ccc(F)cc2)o1`, the inhibition in vivo at 30 µmol/kg in the data set on Rattus norvegicus stood at 70%. In addition, in the data set on Monkey, the GT rate is 0.03. Besides, in data set [2], the concentration for half-maximal inhibition (IC50) was 60 nM.

For `C[C@H](C#Cc1ccc(Cc2ccc(F)cc2)s1)N(O)C(N)=O` [ATRELEUTON], the bioavailability came out at 90% in data set [3]; 95% in data set [4]; 60% in data set [5]; 90% in data set [6]; 100% in data set [7]. In the data set with Rattus norvegicus, the median effective dose (ED50) was determined as 2.8 mg/kg.

For orientation: inhibition in vivo means how much of the control response was suppressed. Broadly, the inhibition is the change of the read-out against control, counted positive when it falls. By ED50 is commonly meant the dose that gives a 50% effect, or the effect in half of the subjects. A word on the IC50: it is the concentration that gives 50% inhibition. Broadly, the bioavailability is dose-corrected exposure relative to a reference, in per cent.
